A selection: hits, their analogues and other compounds. The true share with any hit is near 2.5%.
ADAM17 inh: ADAM17 inhibitors, primary screen, biochemical, QFRET; Disintegrin and metalloproteinase domain-containing protein 17 (Homo sapiens), P78536; recombinant ADAM17, EDANS/DABCYL FRET peptide cleavage; inhibition, % at 6.95 µM; 0.83% of 370,000 active; AID 720648, 2013;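 active means inhibition above the mean of compounds lying between control limits plus 3 SD, set per campaign, cut at about 8.5% in these data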
Target sequence (P78536 215-824 limits assumed): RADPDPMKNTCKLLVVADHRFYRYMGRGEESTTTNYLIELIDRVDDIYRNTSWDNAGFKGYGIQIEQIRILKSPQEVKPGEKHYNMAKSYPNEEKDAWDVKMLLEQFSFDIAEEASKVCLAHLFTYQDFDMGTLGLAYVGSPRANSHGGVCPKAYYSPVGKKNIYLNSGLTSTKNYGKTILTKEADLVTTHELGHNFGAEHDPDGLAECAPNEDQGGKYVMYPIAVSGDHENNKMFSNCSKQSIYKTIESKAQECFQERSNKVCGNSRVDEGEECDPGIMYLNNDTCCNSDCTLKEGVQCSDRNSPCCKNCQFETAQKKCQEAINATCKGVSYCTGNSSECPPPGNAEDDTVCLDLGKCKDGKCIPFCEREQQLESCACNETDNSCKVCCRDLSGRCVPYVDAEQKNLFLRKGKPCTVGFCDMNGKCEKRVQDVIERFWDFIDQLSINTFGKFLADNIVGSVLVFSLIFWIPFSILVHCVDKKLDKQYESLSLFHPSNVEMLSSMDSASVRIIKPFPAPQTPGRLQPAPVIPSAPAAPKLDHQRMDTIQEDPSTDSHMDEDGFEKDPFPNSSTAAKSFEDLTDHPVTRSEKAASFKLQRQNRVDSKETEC
NR2E3 ag-1: inhibitors of NR2E3-RetCOR corepressor binding, primary screen, NR2E3 agonist project, biochemical, TR-FRET, GST-NR2E3, biotin-RetCOR; Photoreceptor-specific nuclear receptor (Homo sapiens), Q9Y5X4; 1536-well; inhibition of corepressor binding, % at 4.78 µM; 0.12% of 320,000 active; AID 2300, 2010;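 active means percent inhibition above the cutoff of mean plus 3 SD of all tested compounds, set per screening campaign, cut at about 20% in these data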
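Material – GST-tagged NR2E3 plus biotinylated RetCOR corepressor · Quantity – NR2E3 fusion 1.35 nM · Times – 5 h incubation at 4 °C · Medium – pH 7.5 Tris-based buffer · Technique – TR-FRET, Eu(K)-anti-GST donor, streptavidin-D2 acceptor, ex 340, em 617/671 nm · Benchmarks – high control biotin, low control 0.6% DMSO · Format – 1536-well plates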
NR2E3 ag-2: NR2E3 agonists in two-hybrid cells, primary screen, cell-based, luminescence, CHO-S, Gal4-NCOR/VP16-NR2E3. luciferase. inhibition of corepressor binding, % at 3.98 µM. 0.35% of 360,000 active;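 active means inhibition above the mean of all tested compounds plus 3 SD, cut at about 70% in these data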;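 further: higher means lower luciferase signal from less NR2E3 corepressor binding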
ADAM10 inh: human ADAM10 inhibitors, primary screen, biochemical, QFRET, HTS | Disintegrin and metalloproteinase domain-containing protein 10 (Homo sapiens), O14672 | recombinant ADAM10, EDANS/DABCYL FRET peptide cleavage, 3 h | inhibition, % at 7 µM | 0.62% of 370,000 active;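 active means inhibition above a per-campaign cutoff equal to the mean of compounds falling between control-based bounds plus 3 SD, cut at about 20% in these data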
KLK7 zymogen act: proKLK7 zymogen activators, primary screen, biochemical, fluorescence intensity; activation, % at 7 µM; AID 652039, 2013; purified proKLK7, EDANS-DABCYL substrate fluorescence; 100% is mature enzyme control, 0% vehicle; 0.9% of 370,000 active;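 active means activation above the mean of all tested compounds plus 3 SD, computed per campaign excluding outliers beyond control limits, cut at about 13% in these data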
GASC-1 inh: inhibitors of GASC-1 histone demethylase, primary screen, biochemical, fluorescence, DELFIA europium; Lysine-specific demethylase 4C (Homo sapiens), Q9H3R0; GST-JMJD2C(1-420) H3K9me3 demethylation; inhibition, % at 2.35 µM; 0.069% of 330,000 active; AID 2099, 2009;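 active means more than half of a compound's replicate wells show inhibition beyond 50%, single wells judged on their own value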;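 further: signal counts dimethyl H3K9 product captured on neutravidin plate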
proKLK7 act conf: proKLK7 zymogen activators, confirmation, biochemical, fluorescence intensity, triplicate. shares compounds with KLK7 zymogen act. purified proKLK7, EDANS-DABCYL substrate fluorescence; scaled: vehicle 0, mature enzyme 100. activation, % at 7 µM. 68% of 3,200 active. AID 686949, 2013;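 active means activation, as change over the incubation, above the mean of all tested compounds plus 3 SD, cut at about 13% in these data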
EDANS-DABCYL int: EDANS-DABCYL substrate optical interference, artefact control for kallikrein-7 zymogen activator project, biochemical, fluorescence intensity, high throughput | shares compounds with KLK7 zymogen act | no enzyme, 4 h; solvent 0%, active enzyme control 100% | activation, % at 7 µM | 80% of 3,200 active | AID 686952, 2013;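 active means activation above the all-compound mean plus 3 SD, ignoring values outside control-based bounds, cut at about 4.8% in these data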;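 further: value is the 4 h activation minus the activation read at time zero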
Of the large screens only hits and unclear results are named; the others gave an inactive call (follow-up assays come after a bar, where shown).

CC(Oc1ccccc1Cl)C(=O)N1CCCN(C)CC1 (stereo unspecified)	none
CCOC(=O)Nc1sc(C)nc1-c1ccccc1	none
CCCC1(C)Nc2ccccc2-c2nc3ccccc3n21 (stereo unspecified)	KLK7 zymogen act 63.1 | proKLK7 act conf inactive | EDANS-DABCYL int 7.1
C=CCN1C(=O)/C(=C/c2ccc(O)c(OC)c2)S/C1=N/c1nccs1	ADAM10 inh 22
CCOCCCn1c(=NC(=O)c2cccs2)c(C#N)cc2c(=O)n3ccccc3nc21	KLK7 zymogen act 53 | proKLK7 act conf inactive | EDANS-DABCYL int inactive
Cc1cccc(-c2nnc(SCC(=O)Nc3ccc(OCc4ccccc4)cc3)n2Cc2ccco2)c1	none (no result: NR2E3 ag-1, NR2E3 ag-2, GASC-1 inh)
c1ccc2c(c1)NC1(CCCC1)n1c-2nc2ccccc21	KLK7 zymogen act 81.7 | proKLK7 act conf 60.7 | EDANS-DABCYL int 66.1
Cc1ccc2sc(NNC(=O)c3cc(-c4cccs4)nc4ccccc34)nc2c1C	none (no result: NR2E3 ag-2)
O=C(Cc1ccc([N+](=O)[O-])cc1)NCc1ccccc1Cl	KLK7 zymogen act 40.1 | proKLK7 act conf inactive | EDANS-DABCYL int inactive
CCC1(CC)Cc2ccccc2-c2nc(NCCO)[nH]c(=O)c21	KLK7 zymogen act 25 | proKLK7 act conf inactive | EDANS-DABCYL int inactive
COc1cc(N/C(N)=N/c2nc(C)cc(C)n2)cc(OC)c1	KLK7 zymogen act 14 | proKLK7 act conf inactive | EDANS-DABCYL int inactive
Cc1cc(C(=O)CCC(=O)NCC2COc3ccccc3O2)c(C)s1 (stereo unspecified)	none
Nc1nc(Nc2cccc(F)c2)nc(NCc2ccco2)c1[N+](=O)[O-]	none
COc1ccc(-c2cc(C3CCN(Cc4cccc(C(F)(F)F)c4)CC3)[nH]n2)cc1	ADAM17 inh 12, ADAM10 inh 24
Cc1cc(=O)oc2cc3c(cc12)OCCN3	KLK7 zymogen act 67 | proKLK7 act conf 76 | EDANS-DABCYL int 83
Cc1ccc(C)c(N(CC(=O)Nc2ccc(-c3nc4ccc(C)cc4s3)cc2)S(C)(=O)=O)c1	KLK7 zymogen act 19.5 | proKLK7 act conf inactive | EDANS-DABCYL int inactive
CCC(=O)N[C@H]1C[C@@H]2O[C@@H](CO)CC[C@@H]2O[C@@H]1CCc1ccc(-c2cccc(OC)c2)cc1	none (no result: NR2E3 ag-1, NR2E3 ag-2, GASC-1 inh)
CC1=C(C(=O)Nc2ccc(F)cc2)C(c2ccncc2)C2=C(CCCC2=O)N1 (stereo unspecified)	none
COC(=O)[C@@]12C[C@@H](CC(=O)NCC34CC5CC(CC(C5)C3)C4)C(=O)N(Cc3ccco3)C1=CCC(C)(C)C2	none (no result: NR2E3 ag-1, NR2E3 ag-2, GASC-1 inh)
O=C(CN1C(=O)NC2(CCCCC2)C1=O)Oc1ccc2c(C(F)(F)F)cc(=O)oc2c1	KLK7 zymogen act 63 | proKLK7 act conf 61 | EDANS-DABCYL int 66
O=C(O)c1cc(-c2cccs2)nc2cc3c(cc12)OCCO3	KLK7 zymogen act 30 | proKLK7 act conf 42 | EDANS-DABCYL int 50
COc1ccc(Br)cc1C(=O)Nc1ccc(C(=O)NCC(C)C)cc1	none
Cc1ccc(S(=O)(=O)Nc2cccnc2)cc1	none

Screening data deposited in PubChem BioAssay by several laboratories.
